Test results taken from ChEMBL document CHEMBL5712078, “BRD9 Inhibition, Alone or in Combination with Cytostatic Compounds as a Therapeutic Approach in Rhabdoid Tumors” (Int J Mol Sci, 2017).
pIC50: −log10 of the molar value.

Columns and labels:
[1] = tested on: BT-12; assay: Anti-proliferative activity against human BT-12 cells assessed as inhibition cell growth incubated for 72 hrs in presence of carboplatin by MTT-based Chou-Talalay method; format: functional; conditions: BT-12, 72 h
In short: (§1)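 Combination MTT assay. I-BRD9 and carboplatin, doxorubicin or vincristine were given together at a fixed 10:1 ratio, with cytostatics 0.0001–10 µM final, added 24 h after seeding. MTT read-out at 570/630 nm after 3 h formazan solubilisation. Combination index from the Chou–Talalay median-effect method: CI <1 synergism, CI >1 antagonism. n ≥3.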

[2] = tested on: BT-12; assay: Induction of apoptosis in human BT-12 cells assessed as necrotic cells at 20 uM incubated for 72 hrs by flow cytometry analysis (Rvb= 9.1+/-2.8 %); format: functional
In short: (§2)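 Annexin V/PI flow assay. G401 at 10,000 cells/mL and BT12 or Chla266 at 30,000 cells/mL were seeded in 12-well plates. Next day medium was replaced with medium holding I-BRD9 or BI-9564 at 0, 5, 10 or 20 µM final for 72 h. Cells were washed in PBS, stained with FITC-Annexin V and propidium iodide for 15 min in the dark at room temperature, then read by flow cytometry. Percentage of dead cells, n ≥3, mean ± SD, one-way ANOVA versus control.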

[3] = tested on: G-401; assay: Synergistic cytotoxicity against human G-401 cells assessed as combination index incubated for 72 hrs in presence of doxorubicin by MTT-based Chou-Talalay method; format: functional
In short: (§3)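 MTT combination assay. BT12 in IMDM/20% FBS at 5000 cells/well; G401 in DMEM/10% FBS. Drugs added 24 h after seeding, with I-BRD9 and cytostatic at a fixed 10:1 ratio (final ranges 0.001–100 µM and 0.0001–10 µM). After 72 h: MTT for 3 h, dissolved in isopropanol/0.04 N HCl, read at 570/630 nm. Technical triplicates, ≥3 independent runs; combination index by Chou–Talalay median-effect analysis.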

[4] = tested on: CHLA-266; assay: Induction of cell cycle arrest in human CHLA-266 cells assessed as accumulation of cells at G1 phase at 5 uM incubated for 72 hrs by flow cytometry analysis (reference value: 74.2+/-3.6%); format: functional
In short: (§4)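 Cell cycle. Seeding and 72 h treatment as for the apoptosis assay, with I-BRD9 or BI-9564 at 0, 5, 10 or 20 µM final. A 100 µL cell suspension was stained with DAPI and read by flow cytometry. Percentage of cells in G1, n ≥3, mean ± SD, one-way ANOVA versus control.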

[5] = tested on: G-401; assay: Anti-proliferative activity against human G-401 cells assessed as inhibition cell growth incubated for 72 hrs in presence of doxorubicin by MTT-based Chou-Talalay method; format: functional; conditions: G-401, 72 h; in short: as §1
[6] = tested on: CHLA-266; assay: Anti-proliferative activity against human CHLA-266 cells assessed as cell viability incubated for 72 hrs by MTT assay; format: functional, cell-based; conditions: CHLA-266, 72 h
In short: (§5)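 MTT proliferation assay. Cells were seeded at 3000 (BT16, KD, G401) or 5000 (BT12, Chla266) cells per well and drug was added after 24 h, final 0.001–100 µM. Read at 72 or 144 h; 144 h wells got fresh medium and drug on day 3. MTT for 3 h, formazan dissolved in isopropanol/0.04 N HCl, absorbance at 570/630 nm. Technical triplicates, ≥3 independent runs, IC50 derived.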

[7] = tested on: G-401; assay: Induction of cell cycle arrest in human G-401 cells assessed as accumulation of cells at G1 phase incubated for 72 hrs by flow cytometry analysis; format: functional, cell-based; conditions: dose 5-20 µM
In short: (§6)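 72 h DAPI flow-cytometry cell-cycle assay. Chla266 in IMDM/20% FBS seeded at 30,000 cells/mL; G401 in DMEM/10% FBS at 10,000 cells/mL; 1 mL/well, 37 °C, 5% CO2. Next day the medium was replaced with inhibitor at final 0, 5, 10 or 20 µM. Cells were harvested, PBS-washed, and the G1 percentage was read. n ≥ 3, mean ± SD, one-way ANOVA vs control.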

[8] = tested on: BT-12; assay: Synergistic cytotoxicity against human BT-12 cells assessed as combination index incubated for 72 hrs in presence of vincristine by MTT-based Chou-Talalay method; format: functional; in short: as §3
[9] = tested on: BT-12; assay: Anti-proliferative activity against human BT-12 cells assessed as inhibition cell growth incubated for 72 hrs in presence of doxorubicin by MTT-based Chou-Talalay method; format: functional; conditions: BT-12, 72 h; in short: as §1
[10] = tested on: BT-12; assay: Synergistic cytotoxicity against human BT-12 cells assessed as combination index incubated for 72 hrs in presence of doxorubicin by MTT-based Chou-Talalay method; format: functional; in short: as §3
[11] = tested on: G-401; assay: Induction of cell cycle arrest in human G-401 cells assessed as accumulation of cells at G1 phase at 10 uM incubated for 72 hrs by flow cytometry analysis (Rvb =46.7+/-1.9 %); format: functional; in short: as §6
[12] = tested on: G-401; assay: Induction of cell cycle arrest in human G-401 cells assessed as accumulation of cells at G1 phase at 5 uM incubated for 72 hrs by flow cytometry analysis (reference value: 46.7+/-1.9%); format: functional; in short: as §6
[13] = tested on: CHLA-266; assay: Induction of apoptosis in human CHLA-266 cells assessed as necrotic cells incubated for 72 hrs by flow cytometry analysis; format: functional, cell-based; conditions: dose 5-20 µM; in short: as §2
[14] = tested on: G-401; assay: Synergistic cytotoxicity against human G-401 cells assessed as combination index incubated for 72 hrs in presence of vincristine by MTT-based Chou-Talalay method; format: functional; in short: as §3
[15] = tested on: CHLA-266; assay: Anti-proliferative activity against human CHLA-266 cells assessed as cell viability incubated for 144 hrs by MTT assay; format: functional, cell-based; conditions: CHLA-266, 144 h; in short: as §5
[16] = tested on: CHLA-266; assay: Induction of apoptosis in human CHLA-266 cells assessed as necrotic cells at 20 uM incubated for 72 hrs by flow cytometry analysis (Rvb= 5.0+/-0.3 %)
[17] = tested on: BT-12; assay: Induction of apoptosis in human BT-12 cells assessed as necrotic cells at 5 uM incubated for 72 hrs by flow cytometry analysis (reference value: 9.1+/-2.8 %); format: functional; in short: as §2
[18] = tested on: G-401; assay: Induction of apoptosis in human G-401 cells assessed as necrotic cells incubated for 72 hrs by flow cytometry analysis; format: functional, cell-based; conditions: dose 5-20 µM; in short: as §2
[19] = tested on: G-401; assay: Synergistic cytotoxicity against human G-401 cells assessed as combination index incubated for 72 hrs in presence of carboplatin by MTT-based Chou-Talalay method; format: functional; in short: as §3
[20] = tested on: CHLA-266; assay: Induction of cell cycle arrest in human CHLA-266 cells assessed as accumulation of cells at G1 phase at 10 uM incubated for 72 hrs by flow cytometry analysis (reference value: 74.2+/-3.6%); format: functional; in short: as §4
[21] = tested on: BT-12; assay: Synergistic cytotoxicity against human BT-12 cells assessed as combination index incubated for 72 hrs in presence of carboplatin by MTT-based Chou-Talalay method; format: functional; in short: as §3
[22] = tested on: CHLA-266; assay: Induction of apoptosis in human CHLA-266 cells assessed as necrotic cells at 5 uM incubated for 72 hrs by flow cytometry analysis (Rvb= 5.0+/-0.3 %)
[23] = tested on: BT-12; assay: Induction of cell cycle arrest in human BT-12 cells assessed as accumulation of cells at G1 phase at 10 uM incubated for 72 hrs by flow cytometry analysis (reference value: 69+/-1.9%); format: functional; in short: as §4
[24] = tested on: BT-12; assay: Induction of cell cycle arrest in human BT-12 cells assessed as accumulation of cells at G1 phase at 20 uM incubated for 72 hrs by flow cytometry analysis (reference value: 69+/-1.9%); format: functional; in short: as §4

- pIC50 [1]: 4.39
- pIC50 [9]: 6.03
SMILES: CCn1cc(-c2cccc(C(F)(F)F)c2)c2sc(C(=N)NC3CCS(=O)(=O)CC3)cc2c1=O
- Activity [2]: 34.6%
- CI [3]: 1.2
- Activity [4]: 79.5%
- pIC50 [5]: 7.02
- pIC50 [6]: 4.88
- Activity [7]: Dose-Dependent Effect
- CI [8]: 96.1
- CI [10]: 0.42
- Activity [11]: 67.1%
- Activity [12]: 53%
- Activity [13]: Dose-Dependent Effect
- CI [14]: 9
- pIC50 [15]: 4.61
- Activity [16]: 25%
- Activity [17]: 19.9%
- Activity [18]: Dose-Dependent Effect
- CI [19]: 0.37
- Activity [20]: 82.7%
- CI [21]: 1.01
- Activity [22]: 7.7%
- Activity [23]: 80.1%
- Activity [24]: 85.6%
